An excerpt weighted towards active compounds, which were near 2.2% of everything screened.
E-selectin induc = induces E-selectin expression in human endothelial cells. activation, % at 7.58 µM. HUVEC E-selectin immunofluorescence imaging; normalized: neutral wells 0, TNF-alpha wells 100. 260,000 tested, 0.37% active;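 active = mean E-selectin-positive cell signal at least 10% of the positive control, reached in at least 60% of replicates, without over 20% cell loss; inconclusive = no rule given, readout overlaps actives, possibly toxicity-flagged; inactive = the rest, including those meeting only one limit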
Target sequence (P16581 whole entry, looked up): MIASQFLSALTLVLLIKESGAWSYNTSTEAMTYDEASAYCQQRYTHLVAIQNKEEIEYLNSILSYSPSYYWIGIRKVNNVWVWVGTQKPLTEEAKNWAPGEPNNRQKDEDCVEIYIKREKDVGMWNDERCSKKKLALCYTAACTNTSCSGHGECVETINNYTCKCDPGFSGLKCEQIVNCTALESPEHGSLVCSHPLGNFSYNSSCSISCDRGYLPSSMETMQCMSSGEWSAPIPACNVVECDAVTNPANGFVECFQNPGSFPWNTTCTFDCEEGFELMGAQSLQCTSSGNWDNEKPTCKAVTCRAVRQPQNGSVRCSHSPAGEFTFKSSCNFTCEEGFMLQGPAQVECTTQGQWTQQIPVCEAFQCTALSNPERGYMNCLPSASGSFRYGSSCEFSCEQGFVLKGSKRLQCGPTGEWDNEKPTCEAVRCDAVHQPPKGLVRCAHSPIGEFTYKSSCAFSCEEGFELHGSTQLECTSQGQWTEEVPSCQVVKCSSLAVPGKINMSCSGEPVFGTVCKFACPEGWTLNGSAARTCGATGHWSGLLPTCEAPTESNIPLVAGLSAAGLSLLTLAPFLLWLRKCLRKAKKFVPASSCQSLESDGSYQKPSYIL
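System: HUVEC, human umbilical vein endothelial cells; quantity: 3,000 cells/well; buffer or medium: EGM-2 medium, gelatin-coated wells; dosing: single-point compound dose; detection: immunofluorescence imaging; evaluation: % PE-positive cells; benchmarks: TNF-alpha, DMSO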
Statin myotox sup = suppressors of simvastatin-induced myotoxicity in C2C12 myotubes. AID 602340. 330,000 tested, 0.78% active. ATP luminescence, 48 h; scaled: DMSO 0, geranylgeraniol control 100. rescue of ATP level, % at 7.49 µM;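 active = mean ATP rescue above about 67%, or every replicate alone reaching that limit, limit read from the data, passing the limit was not always enough; inconclusive = no clear call, values can overlap the other calls; inactive = mean under the limit and some replicate under it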;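 note: myotubes were challenged with 10 µM simvastatin during compound exposure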
DENV2 CPE rescue = inhibitors of DENV2 cytopathic effect | CPE inhibition, % at 9.99 µM | DENV2-infected cells, cytopathic effect rescue, plate reader | 350,000 tested, 1.7% active | AID 651640; in the data active = CPE inhibition above about 20%, passing the limit was not always enough; inconclusive = no clear call, values can overlap the other calls; tested in BHK-21 cells;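 note: 0% = median of neutral control wells and 100% = median of positive control wells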
Starred values were filed as active, the others as inactive; ? = inconclusive; / = not tested or not shown.

SMILES	E-selectin induc	Statin myotox sup	DENV2 CPE rescue
C[C@@H]1CN([C@@H](C)CO)C(=O)c2cccc(NC(=O)c3cnccn3)c2O[C@@H]1CN(C)C(=O)Nc1ccc(F)cc1	-2	22	-11
O=C(/C=C/c1ccc(Cl)cc1)NC(=S)Nc1ccc(C(=O)O)cc1	0	6	0
Cc1ccccc1C(=O)N1CCN(c2ccc(N3CCOCC3)nn2)CC1	/	-16	-10
CCCN1C[C@@H](C)[C@@H](OC)CN(C)C(=O)c2ccc(NC(=O)Nc3ccccc3F)cc2OC[C@H]1C	0	-2	8
CC(C)NC(=O)N(C)C[C@@H]1OCCCC[C@H](C)Oc2ccc(NC(=O)C3CCCCC3)cc2C(=O)N([C@@H](C)CO)C[C@H]1C	/	/	-6
C[C@@H]1CCCCO[C@H](CN(C)C(=O)c2ccncc2)[C@H](C)CN([C@H](C)CO)C(=O)c2cc(NC(=O)c3ccccc3)ccc2O1	1	/	0
CCCC(=O)NC(=S)Nc1cccc(C(C)=O)c1	/	114*	/
Cc1noc(C)c1NC(=O)N(C)C[C@@H]1Oc2c(NC(=O)c3cnccn3)cccc2C(=O)N([C@H](C)CO)C[C@@H]1C	0	32	1
COc1ccc2c3c([nH]c2c1)[C@H](CO)N(C(=O)c1ccncc1)CC31CCN(C(=O)CC2CC2)CC1	0	/	7
Cc1ccccc1N(CC(=O)NC1CCCC1)C(=O)CS(=O)CC(=O)Nc1ccc2c(c1)OCO2 (centres undefined)	/	127*	/
Cc1noc(C)c1NC(=O)Nc1ccc2c(c1)C(=O)N([C@@H](C)CO)C[C@H](C)[C@@H](CN(C)Cc1ccc(Cl)c(Cl)c1)OCCCC[C@@H](C)O2	0	/	-5
O=C(Nc1ccc2c(c1)OCCO2)C(c1ccnc2ccccc12)n1c(=O)c(-c2ccco2)nc2ccccc21 (centres undefined)	0	/	50*
CCCC(=O)Nc1ccc2c(c1)OC[C@@H](C)N(CC1CCOCC1)C[C@@H](C)[C@H](OC)CN(C)C2=O	0	/	8
C[C@@H]1CCCCO[C@@H](CN(C)C(=O)Nc2ccc3c(c2)OCO3)[C@@H](C)CN([C@H](C)CO)C(=O)c2cc(NC(=O)NC3CCCCC3)ccc2O1	0	/	/
C[C@@H]1CN([C@@H](C)CO)C(=O)Cc2cc(NC(=O)Nc3ccc4c(c3)OCO4)ccc2O[C@@H]1CN(C)Cc1ccc(C(=O)O)cc1	/	-29	-15
Cc1ccccc1S(=O)(=O)N[C@H]1CC[C@@H](CCn2cc(-c3ccccc3)nn2)O[C@H]1CO	0	0	4
COc1ccc(CN2CC3(CN(C(=O)C4CC4)C3)c3c(n(C)c4cc(OC)ccc34)[C@@H]2CO)cc1	0	/	-6
C[C@@H]1CN([C@H](C)CO)C(=O)c2cccc(NS(=O)(=O)c3cccs3)c2O[C@H]1CN(C)Cc1ccc(Cl)c(Cl)c1	349*	0	41*
CC(=O)Nc1ccc(S(=O)(=O)NNC(=O)c2cc3c4ccccc4n(C)c3s2)cc1	/	193*	/
C[C@@H]1CN([C@@H](C)CO)C(=O)c2cc(NS(=O)(=O)c3cccs3)ccc2O[C@@H](C)CCCCO[C@H]1CN(C)Cc1ccccc1	/	/	42*
Cc1ccc(-c2nnc(CSc3nnc(COc4cccc5ccccc45)n3-c3ccccc3)o2)cc1	/	136*	/
Cc1ccc(C2/C(=C(\O)c3cnn(-c4ccccc4)c3C)C(=O)C(=O)N2CCN(C)C)o1 (centres undefined)	/	0	/
C[C@@H]1CN([C@H](C)CO)C(=O)Cc2cc(NC(=O)Cn3cnnn3)ccc2O[C@H]1CN(C)S(=O)(=O)c1cccs1	-7	29	0
COc1cccc(-c2ccc([C@H]3[C@@H](CO)N4CCCCN(C(=O)c5ccc6c(c5)OCO6)C[C@H]34)cc2)c1	2	/	-5
COCC(=O)Nc1ccc2c(c1)C(=O)N(C)C[C@@H](OC)[C@@H](C)CN(Cc1cccc(F)c1)[C@H](C)CO2	0	-2	-7
SMILES	E-selectin induc	Statin myotox sup	DENV2 CPE rescue
C[C@H]1CN([C@@H](C)CO)C(=O)CCCn2nncc2CO[C@@H]1CN(C)S(=O)(=O)c1ccccc1F	1	7	70*
CO[C@H]1CN(C)C(=O)c2cc(C#N)ccc2OCC[C@@H]2CC[C@@H](OC)[C@H](CN(C)C(=O)[C@@H]1C)O2	0	-18	-2
COc1ccc(-n2nnnc2SCC(=O)N2CCCc3ccccc32)cc1OC	/	128*	/
C[C@@H]1CCCCO[C@H](CN(C)Cc2ccc(C(F)(F)F)cc2)[C@H](C)CN([C@@H](C)CO)C(=O)c2cc(NS(=O)(=O)c3cn(C)cn3)ccc2O1	0	/	2
COC(=O)NC(=S)Nc1ccc(Oc2ccc(Cl)cc2Cl)c(Cl)c1	/	126*	/
C[C@@H]1CN([C@H](C)CO)S(=O)(=O)c2ccc(-c3cccnc3)cc2O[C@H]1CN(C)C(=O)C1CCC1	0	-8	-11
C[C@@H]1CN([C@H](C)CO)C(=O)c2cc(C#CC(C)(C)O)cnc2O[C@H]1CN(C)Cc1cncnc1	0	-16	3
C[C@@H]1CN([C@H](C)CO)C(=O)c2cc(N(C)C)ccc2O[C@H]1CN(C)Cc1ccncc1	/	20	0
C[C@H](O)C#Cc1ccc([C@@H]2[C@H]3CN(C(=O)c4ccncc4)CCCCN3[C@H]2CO)cc1	0	32	-12
C[C@H](CO)N1C[C@H](C)[C@@H](CN(C)C(=O)Nc2ccc(C(F)(F)F)cc2)OCCCC[C@H](C)Oc2ccc(NC(=O)C3CCCCC3)cc2C1=O	0	-2	87*

High-throughput results deposited in PubChem BioAssay by Broad Institute.
